Measured values from ChEMBL document CHEMBL2216748 (J Med Chem, 2012).
Calls of active or inactive are those of the source. The calls are words filed in the database; no cut-off is given here.

Columns and labels:
[1] = target: T1, Ribosyldihydronicotinamide dehydrogenase [quinone] (Homo sapiens) (UniProt P16083); test: Displacement of (S)-N4-(3-(3-(2-((4-carbamimidoylphenylamino)methyl)-1-methyl-N-(pyridin-2-yl)-1H-benzo[d]imidazole-5-carboxamido)propanamido)propyl)-N1-(15-oxo-19-((3aS,4S,6aR)-2-oxohexahydro-1H-thieno[3,4-d]imidazol-4-yl)-4,7,10-trioxa-14-azanonadecyl)-2-(4-(3-(trifluoromethyl)-3H-diazirin-3-yl)benzamido)succinamide from NQO2 in human HepG2 cell lysate after 1 hr by capture compound based LC/MS analysis
T1 sequence (whole entry): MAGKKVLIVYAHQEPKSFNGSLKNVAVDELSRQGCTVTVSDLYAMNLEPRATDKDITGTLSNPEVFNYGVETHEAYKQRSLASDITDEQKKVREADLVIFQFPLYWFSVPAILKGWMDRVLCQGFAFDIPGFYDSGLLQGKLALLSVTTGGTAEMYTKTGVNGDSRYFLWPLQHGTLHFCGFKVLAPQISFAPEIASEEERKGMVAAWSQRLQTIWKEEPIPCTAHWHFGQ
In short: (§1)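 Capture compound MS: 400 μg HepG2 or K562 lysate in capture buffer, precleared with streptavidin beads 30 min at 4 °C. Competition controls preincubated 30 min at 4 °C with free drug (10 μL of 1 mM). Capture compound (10 μL of 50 μM) equilibrated 1 h at 4 °C, UV-irradiated 10 min, streptavidin bead pulldown, on-bead trypsin digestion, nanoLC-MS/MS. Spectral counts compared capture vs competition (t test). HepG2 in quadruplicate, K562 in duplicate.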

[2] = target: Histamine N-methyltransferase (Homo sapiens) (UniProt P50135); test: (§2) Displacement of 3-(1-methyl-N-(pyridin-2-yl)-2-((4-(N-((S)-6,9,25-trioxo-29-((3aS,4S,6aR)-2-oxohexahydro-1H-thieno[3,4-d]imidazol-4-yl)-8-(4-(3-(trifluoromethyl)-3H-diazirin-3-yl)benzamido)-14,17,20-trioxa-5,10,24-triazanonacosyl)carbamimidoyl)phenylamino)methyl)-1H-benzo[d]imidazole-5-carboxamido)propanoic acid from HNMT in human HepG2 cell lysate after 1 hr by capture compound based LC/MS analysis; assay type: cell-free; in short: as §1
[3] = target: T2, Hypoxia up-regulated protein 1 (Homo sapiens) (UniProt Q9Y4L1); test: as §2, with “HYOU1” for “HNMT”; assay type: cell-free; in short: as §1
T2 sequence (whole entry): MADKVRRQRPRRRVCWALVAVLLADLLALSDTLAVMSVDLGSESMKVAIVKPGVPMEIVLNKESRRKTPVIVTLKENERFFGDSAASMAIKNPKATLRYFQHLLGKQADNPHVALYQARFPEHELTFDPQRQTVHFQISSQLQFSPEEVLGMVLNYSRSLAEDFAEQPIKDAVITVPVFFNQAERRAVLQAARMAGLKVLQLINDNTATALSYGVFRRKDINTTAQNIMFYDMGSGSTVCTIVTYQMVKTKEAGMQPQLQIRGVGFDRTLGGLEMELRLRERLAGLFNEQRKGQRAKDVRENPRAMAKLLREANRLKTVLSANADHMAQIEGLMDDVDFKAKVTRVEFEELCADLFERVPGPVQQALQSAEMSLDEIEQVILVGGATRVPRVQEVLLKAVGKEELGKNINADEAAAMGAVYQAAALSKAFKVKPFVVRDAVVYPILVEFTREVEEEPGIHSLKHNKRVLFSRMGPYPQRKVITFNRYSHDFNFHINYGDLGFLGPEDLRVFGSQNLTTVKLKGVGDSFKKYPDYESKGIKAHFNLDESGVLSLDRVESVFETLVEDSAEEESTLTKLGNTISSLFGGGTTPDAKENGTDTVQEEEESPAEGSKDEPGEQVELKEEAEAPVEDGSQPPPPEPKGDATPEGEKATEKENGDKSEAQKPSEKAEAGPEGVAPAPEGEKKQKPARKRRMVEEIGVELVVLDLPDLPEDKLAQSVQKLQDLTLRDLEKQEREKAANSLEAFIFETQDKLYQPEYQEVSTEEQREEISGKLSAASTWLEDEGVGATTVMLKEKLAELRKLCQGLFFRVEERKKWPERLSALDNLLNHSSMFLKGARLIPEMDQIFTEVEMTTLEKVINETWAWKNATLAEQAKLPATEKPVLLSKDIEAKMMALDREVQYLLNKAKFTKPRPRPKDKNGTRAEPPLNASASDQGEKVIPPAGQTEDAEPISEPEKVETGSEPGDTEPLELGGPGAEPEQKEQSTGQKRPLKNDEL

[4] = target: Heterogeneous nuclear ribonucleoproteins C1/C2 (Homo sapiens) (UniProt P07910); test: as §2, with “HNRPC” for “HNMT”; assay type: cell-free; in short: as §1
[5] = target: Adenosine kinase (Homo sapiens) (UniProt P55263); test: as §2, with “ADK” for “HNMT”; assay type: cell-free; in short: as §1
[6] = target: T1, Ribosyldihydronicotinamide dehydrogenase [quinone] (Homo sapiens); test: (§3) Displacement of (S)-N4-(4-(3-(2-((4-carbamimidoylphenylamino)methyl)-1-methyl-N-(pyridin-2-yl)-1H-benzo[d]imidazole-5-carboxamido)propanamido)butyl)-N1-(15-oxo-19-((3aS,4S,6aR)-2-oxohexahydro-1H-thieno[3,4-d]imidazol-4-yl)-4,7,10-trioxa-14-azanonadecyl)-2-(4-(3-(trifluoromethyl)-3H-diazirin-3-yl)benzamido)succinamide from NQO2 in human K562 cell lysate after 1 hr by capture compound based LC/MS analysis; assay type: cell-free; in short: as §1
[7] = target: T1, Ribosyldihydronicotinamide dehydrogenase [quinone] (Homo sapiens); test: (§4) Displacement of (S)-N4-(4-(3-(2-((4-carbamimidoylphenylamino)methyl)-1-methyl-N-(pyridin-2-yl)-1H-benzo[d]imidazole-5-carboxamido)propanamido)butyl)-N1-(15-oxo-19-((3aS,4S,6aR)-2-oxohexahydro-1H-thieno[3,4-d]imidazol-4-yl)-4,7,10-trioxa-14-azanonadecyl)-2-(4-(3-(trifluoromethyl)-3H-diazirin-3-yl)benzamido)succinamide from NQO2 in human HepG2 cell lysate at 100 uM after 1 hr by Western blot analysis; assay type: cell-free
In short: (§5)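 NQO2 capture from HepG2 or K562 lysate, or from pooled human liver microsomes, with capture compound (1 h, 4 °C) after 30 min competitor preincubation. UV cross-linked 10 min and streptavidin pulldown. Detection by Western blot: anti-NQO2 1:500, then HRP anti-rabbit secondary 1:1000.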

[8] = target: T1, Ribosyldihydronicotinamide dehydrogenase [quinone] (Homo sapiens); test: as §4, with “K562” for “HepG2”; assay type: cell-free; in short: as §5
[9] = target: T1, Ribosyldihydronicotinamide dehydrogenase [quinone] (Homo sapiens); test: as §4, with “liver microsomes” for “HepG2 cell lysate at 100 uM”; details: Microsome; in short: as §5
[10] = target: T1, Ribosyldihydronicotinamide dehydrogenase [quinone] (Homo sapiens); test: (§6) Displacement of 3-(1-methyl-N-(pyridin-2-yl)-2-((4-(N-((S)-6,9,25-trioxo-29-((3aS,4S,6aR)-2-oxohexahydro-1H-thieno[3,4-d]imidazol-4-yl)-8-(4-(3-(trifluoromethyl)-3H-diazirin-3-yl)benzamido)-14,17,20-trioxa-5,10,24-triazanonacosyl)carbamimidoyl)phenylamino)methyl)-1H-benzo[d]imidazole-5-carboxamido)propanoic acid from NQO2 in human liver microsomes after 1 hr by Western blot analysis; details: Microsome; in short: as §5
[11] = target: T1, Ribosyldihydronicotinamide dehydrogenase [quinone] (Homo sapiens); test: as §3, with “from human recombinant” for “from”, “NQO2” for “NQO2 in human K562 cell lysate”, “silver staining-based SDS PAGE” for “capture compound based LC/MS”
In short: (§7)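 Human recombinant NQO2 (1 μg) was preincubated 30 min at 4 °C with competitor, then capture compound was added at 5 μM final (competitors 100 μM final) and equilibrated 1 h at 4 °C. Samples were UV-irradiated 10 min, pulled down on streptavidin beads and resolved by silver-stained SDS-PAGE.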

[12] = target: T1, Ribosyldihydronicotinamide dehydrogenase [quinone] (Homo sapiens); test: as §6, with “from human recombinant” for “from”, “NQO2” for “NQO2 in human liver microsomes”, “silver staining-based SDS PAGE” for “Western blot”; in short: as §7
[13] = target: T1, Ribosyldihydronicotinamide dehydrogenase [quinone] (Homo sapiens); test: Displacement of (S)-N4-(2-(4-(4-(4-methyl-3-(4-(pyridin-3-yl)pyrimidin-2-ylamino)phenylcarbamoyl)benzyl)piperazin-1-yl)ethyl)-N1-(15-oxo-19-((3aS,4S,6aR)-2-oxohexahydro-1H-thieno[3,4-d]imidazol-4-yl)-4,7,10-trioxa-14-azanonadecyl)-2-(4-(3-(trifluoromethyl)-3H-diazirin-3-yl)benzamido)succinamide from human recombinant NQO2 after 1 hr by silver staining-based SDS PAGE analysis; in short: as §7
[14] = Inhibition of human alpha thrombin using Boc-Val-Pro-Arg-AMC as substrate after 2 hrs by fluorometric analysis
In short: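 Human α-thrombin at 5.5 ng/mL final with Boc-Val-Pro-Arg-AMC (15 μM) in 50 mM Tris pH 7.5, 150 mM NaCl, 0.05% Tween 20. Compound tested as 16 two-fold dilutions in DMSO, 2.5 mM to 75 nM. Incubated 2 h at room temperature; fluorescence read at ex 355, em 460 nm for percent inhibition.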

Histamine N-methyltransferase (Homo sapiens), sequence (P50135 whole entry): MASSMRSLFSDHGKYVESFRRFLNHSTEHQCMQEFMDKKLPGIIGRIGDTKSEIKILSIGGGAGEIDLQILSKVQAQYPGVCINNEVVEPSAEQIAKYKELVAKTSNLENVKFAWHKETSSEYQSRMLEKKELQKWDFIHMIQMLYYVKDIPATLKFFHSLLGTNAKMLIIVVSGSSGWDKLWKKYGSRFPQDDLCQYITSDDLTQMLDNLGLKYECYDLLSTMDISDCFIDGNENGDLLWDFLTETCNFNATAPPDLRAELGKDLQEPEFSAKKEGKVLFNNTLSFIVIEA
Heterogeneous nuclear ribonucleoproteins C1/C2 (Homo sapiens), sequence (P07910 whole entry): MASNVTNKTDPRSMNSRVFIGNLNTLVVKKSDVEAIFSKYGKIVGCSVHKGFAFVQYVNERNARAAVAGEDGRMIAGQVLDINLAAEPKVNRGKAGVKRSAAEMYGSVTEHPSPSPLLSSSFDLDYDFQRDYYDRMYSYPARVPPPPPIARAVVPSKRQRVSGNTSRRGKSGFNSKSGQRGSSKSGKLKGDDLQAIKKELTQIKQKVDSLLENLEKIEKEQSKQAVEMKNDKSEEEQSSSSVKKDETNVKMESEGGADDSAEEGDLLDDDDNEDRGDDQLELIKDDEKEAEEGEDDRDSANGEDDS
Adenosine kinase (Homo sapiens), sequence (P55263 2-362 limits assumed): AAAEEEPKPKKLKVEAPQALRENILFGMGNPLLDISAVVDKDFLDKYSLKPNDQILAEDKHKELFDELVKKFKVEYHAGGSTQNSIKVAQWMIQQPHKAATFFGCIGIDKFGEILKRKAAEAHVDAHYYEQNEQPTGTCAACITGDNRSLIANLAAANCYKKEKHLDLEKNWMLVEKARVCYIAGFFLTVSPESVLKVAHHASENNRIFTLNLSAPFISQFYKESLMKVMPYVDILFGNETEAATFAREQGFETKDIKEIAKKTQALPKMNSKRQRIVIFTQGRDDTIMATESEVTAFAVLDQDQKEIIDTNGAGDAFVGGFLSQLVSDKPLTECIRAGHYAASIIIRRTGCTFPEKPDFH

Compound: Cn1c(CNc2ccc(C(=N)N)cc2)nc2cc(C(=O)N(CCC(=O)O)c3ccccn3)ccc21 [DABIGATRAN]
- Activity [1]: Active
- Activity [2]: Active
- Activity [3]: Active
- Activity [4]: Active
- Activity [5]: Active
- Activity [6]: Active
- Activity [7]: Active
- Activity [8]: Active
- Activity [9]: Active
- Activity [10]: Active
- Activity [11]: Active
- Activity [12]: Active
- Activity [13]: Active
- IC50 [14]: 0.0138 µM
